In ChEMBL document CHEMBL4513216, “Probing the Open Global Health Chemical Diversity Library for Multistage-Active Starting Points for Next-Generation Antimalarials” (ACS Infect Dis, 2020):

Test: Toxicity liver stage against HepG2, at 10uM
Assay type: cell-based
Design: test concentration 10 uM, cell line HepG2-A16-CD81EGFP
Conditions: human, HepG2-A16-CD81EGFP cells; read-out: INHIBITION
Method in brief: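 Uninfected HepG2-A16-CD81EGFP cells, 3 × 10^3 per well, 1536-well, plated on prespotted compound at 10 μM final, parasite-free screening media added to match infected plates; puromycin 10 μM positive, DMSO 0.5% negative; run in parallel with 48 h PbLuc assay at 37 °C, 5% CO2; viability by CellTiter-Glo luminescence, normalized to controls.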
`CC(c1cccc(Cl)c1)N(C)CCS(=O)(=O)CCC(N)=O` (stereo unspecified) showed a cytotoxicity at 10 µM of -45.8%.
Work on `O=C(CN1CCSCC1c1ccccc1)N1CCCC1` (stereo unspecified) yielded a cytotoxicity at 10 µM of 7.34%.
`CC(C)Sc1ccc(C(C)NC(=O)Cn2cccnc2=O)cc1` (stereo unspecified) showed a cytotoxicity at 10 µM of 16.8%.
For `O=C(c1cc[nH]n1)N1CCCC1C1CCN(Cc2ccccc2)CC1` (stereo unspecified), the cytotoxicity at 10 µM was 1.98%.
For `Cc1nc(NCC2CC2)nc2c1COCC21CCNC1` (stereo unspecified), the cytotoxicity at 10 µM was -72.8%.
In the case of `COc1cccc2c1OCC(Cc1cc(C(N)=O)ccn1)C2` (stereo unspecified), the cytotoxicity at 10 µM is reported as 5.83%.
In the case of `CC(C)Cn1cncc1CNC1CCSC1` (stereo unspecified), the cytotoxicity at 10 µM is reported as -2.34%.
Compound `CCc1oc(C(=O)NCCSc2ncn[nH]2)cc1CN1CCCC1` has a cytotoxicity at 10 µM of -5.25%.
For `CCN(CC)CCc1nc2c([nH]1)CC(c1ccc(Cl)cc1)CNC2=O` (stereo unspecified), the cytotoxicity at 10 µM was -58.9%.
With `O=C(NCc1cccnc1)C1CN(c2cnc3ccccc3n2)CCN1` (stereo unspecified) the cytotoxicity at 10 µM was -48.9%.
`COCCn1cnnc1Cn1ccnc1-c1ccoc1` gave a cytotoxicity at 10 µM of -2.66%.
Work on `Cc1cc(F)ccc1N1CCC(N2C[C@@H](CN(C)C)[C@@H](CO)C2)CC1` yielded a cytotoxicity at 10 µM of -12.1%.
`CCn1ccnc1C1CCN(c2ncnc3ccsc23)CC1` gave a cytotoxicity at 10 µM of 5.31%.
With `Cc1cnccc1CN(C)C(=O)C(C)(C)NC(=O)c1cccs1` the cytotoxicity at 10 µM was 6.89%.
`CC(C)N1CCC(NCc2cccnc2N(C)Cc2ccccc2)CC1` gave a cytotoxicity at 10 µM of 21%.
Work on `Cn1nc(C2CCCN(Cc3ccsc3)C2)c2nccnc21` (stereo unspecified) yielded a cytotoxicity at 10 µM of -2.58%.
With `COc1ncc(CN2CC[C@@](C)(O)[C@H](Oc3cccc(F)c3)C2)cn1` the cytotoxicity at 10 µM was 1.68%.
`O=C(NC1CCN(C2CC2)CC1)N1CCN(c2cnccn2)CC1` gave a cytotoxicity at 10 µM of -6.97%.
For `Cc1noc(C)c1CCC(=O)N1CCCN(CC(N)=O)CC1`, the cytotoxicity at 10 µM was -12.4%.
Work on `O=C(CN1CCCC(Cn2cncn2)C1)NCCC1=CCCCC1` (stereo unspecified) yielded a cytotoxicity at 10 µM of -3.33%.
With `COc1ccccc1OCCNC1CCCN(Cc2noc(C)n2)C1` (stereo unspecified) the cytotoxicity at 10 µM was -19.1%.
Work on `CCN(Cc1ccc2c(c1)OCO2)C(=O)Cn1cccnc1=O` yielded a cytotoxicity at 10 µM of -2.27%.
In the case of `CCN(Cc1ccc2c(c1)OCCO2)C(=O)Cn1cccnc1=O`, the cytotoxicity at 10 µM is reported as -5.1%.
Compound `CCc1nc(CN2CCCN(Cc3nnc(C4CC4)o3)CC2)no1` has a cytotoxicity at 10 µM of -9.26%.
`O=C(c1ccc2c(c1)OCCO2)N1CCCC(n2ccnc2)C1` (stereo unspecified) showed a cytotoxicity at 10 µM of -16.3%.
Compound `Cc1cc(C)n(CC2CCCN2Cc2nc(N)c3ccccc3n2)n1` (stereo unspecified) has a cytotoxicity at 10 µM of -11.7%.
For `Cc1cnn(CC2CCCN2Cc2noc(C3CC3)n2)c1` (stereo unspecified), the cytotoxicity at 10 µM was -17.3%.
With `Cc1cc(C)cc(OCCN2CCn3c(C)nnc3C2)c1` the cytotoxicity at 10 µM was -9.08%.
`CC(C)c1cc(NC(=O)c2ccc(C(=O)NC(C)(C)C)cc2)[nH]n1` showed a cytotoxicity at 10 µM of -0.164%.
`Cn1ccc(CN2CCC(c3ccccc3)CC2)cc1=O` gave a cytotoxicity at 10 µM of -6.46%.
In the case of `Cc1cc(C(=O)N2CCCCC2C)ccc1NCCCO` (stereo unspecified), the cytotoxicity at 10 µM is reported as -4.35%.
For `Cc1ccc(C)c(OCCN2CCC(N3CCNC3=O)CC2)c1`, the cytotoxicity at 10 µM was 1.85%.
For `CCc1nc(CN2CCCN(C(=O)C(C)n3cncn3)CC2)cs1` (stereo unspecified), the cytotoxicity at 10 µM was -7.26%.
For `COc1cc(S(=O)(=O)N2CCCc3ccccc32)cc(C(=O)O)c1OC`, the cytotoxicity at 10 µM was 1.8%.
In the case of `Cc1cnn(CC2CCCCN2CCCS(N)(=O)=O)c1` (stereo unspecified), the cytotoxicity at 10 µM is reported as 4.02%.
Work on `CC(C)Oc1ncccc1CNC(=O)c1ccco1` yielded a cytotoxicity at 10 µM of 1.32%.
Work on `Cc1cc(C(=O)N2CCCC2Cn2nc(C)cc2C)on1` (stereo unspecified) yielded a cytotoxicity at 10 µM of -8.21%.
`COc1ccc(Cl)cc1CC(=O)N1CCN(CCO)CC1` gave a cytotoxicity at 10 µM of -9.51%.
`CCN1CCN(C2CCN(Cc3nc4ccccc4o3)CC2)C1=O` gave a cytotoxicity at 10 µM of 5.61%.
`Cc1cnn(CCNCC(=O)NCC2(c3ccccc3)CCC2)c1` gave a cytotoxicity at 10 µM of 5.87%.
`CC1c2ncc(COCc3ccccn3)n2CCN1C1CCCC1` (stereo unspecified) gave a cytotoxicity at 10 µM of 12.8%.
Work on `Cc1ccc2c(n1)N(CCn1cccn1)CCN(C(=O)NC1CC1)C2` yielded a cytotoxicity at 10 µM of -4.58%.
In the case of `CN(Cc1ccncc1)C1COC2(CCN(c3ncc(F)cn3)CC2)C1` (stereo unspecified), the cytotoxicity at 10 µM is reported as 6.95%.
In the case of `O=C([C@H]1CN(Cc2ccncc2)C[C@H]2OCC[C@@H]12)N1CCCCO1`, the cytotoxicity at 10 µM is reported as 9.01%.
Compound `CO[C@@H]1CCN(c2nnc(C)s2)C[C@@H]1Cc1ccccc1` has a cytotoxicity at 10 µM of 10.5%.
With `Fc1cnc(N2CC[C@@H]3OC(COCc4cccnc4)CC[C@@H]32)nc1` (stereo partly specified) the cytotoxicity at 10 µM was 9.94%.
`O=C(c1ccccc1)N1CCO[C@@H]2CN(c3cnccn3)C[C@@H]2C1` gave a cytotoxicity at 10 µM of 0.442%.
In the case of `O=C(c1ccncc1)N1CCOC2(COCCN(c3cncnc3)C2)C1` (stereo unspecified), the cytotoxicity at 10 µM is reported as 8.58%.
`CC(C)N1[C@@H](C(=O)NCCN(C)C)C[C@H]2CN(c3ncccn3)C[C@H]21` showed a cytotoxicity at 10 µM of 8.73%.
With `CN(C)c1ncnc2c1CCN(CC1CCCC1)CC2` the cytotoxicity at 10 µM was 1.03%.
In the case of `COCCN1CCO[C@@H]2CN(C(=O)COc3ccc(C)cc3)C[C@@H]2C1`, the cytotoxicity at 10 µM is reported as -0.572%.
In the case of `COCC1CC2(CCN(CC3CC3)CC2)CN1Cc1csc(C)n1` (stereo unspecified), the cytotoxicity at 10 µM is reported as 4.26%.
With `Cn1ccc(CN2CCC3(CC2)CC(Nc2ccccn2)CO3)n1` (stereo unspecified) the cytotoxicity at 10 µM was -1.19%.
With `CCC1=N[C@@]2(CC[C@@H]3CN(Cc4ccccc4C)C[C@@H]32)C(=O)N1` the cytotoxicity at 10 µM was 8.4%.
`O=S1(=O)NC(=CSCc2ccccc2)Nc2ccccc21` gave a cytotoxicity at 10 µM of 0.603%.
Compound `Cc1cc(C(=O)N2C[C@@H]3CC[C@H]2CN(C(=O)c2ccncc2)C3)cs1` has a cytotoxicity at 10 µM of -2.56%.
